Results from the M2OR odorant receptor database.

Columns and labels:
Settings in all cases: stereoisomer not certain
[1] = target: T1, UniProt Q7TR79
T1 sequence (whole entry): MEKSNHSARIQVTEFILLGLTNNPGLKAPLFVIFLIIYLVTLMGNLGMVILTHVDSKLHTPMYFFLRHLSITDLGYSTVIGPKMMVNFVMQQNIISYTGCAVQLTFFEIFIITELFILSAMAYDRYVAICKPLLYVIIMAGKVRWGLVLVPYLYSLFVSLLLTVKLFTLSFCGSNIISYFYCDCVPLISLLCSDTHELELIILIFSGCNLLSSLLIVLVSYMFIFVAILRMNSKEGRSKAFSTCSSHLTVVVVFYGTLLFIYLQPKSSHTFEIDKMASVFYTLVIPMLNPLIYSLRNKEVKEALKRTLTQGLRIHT
Summary of the method: (§1)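 Each receptor–molecule pair is labelled responsive or non-responsive (inactive) according to whether the original authors judged the measured signal statistically different from baseline. The data were taken from the main text and supplementary material of published papers and checked for typos and inconsistencies. Assay methods differed by source, with transient luciferase assays in mammalian cell lines being common.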

[2] = target: T2, UniProt Q7TRX0
T2 sequence (whole entry): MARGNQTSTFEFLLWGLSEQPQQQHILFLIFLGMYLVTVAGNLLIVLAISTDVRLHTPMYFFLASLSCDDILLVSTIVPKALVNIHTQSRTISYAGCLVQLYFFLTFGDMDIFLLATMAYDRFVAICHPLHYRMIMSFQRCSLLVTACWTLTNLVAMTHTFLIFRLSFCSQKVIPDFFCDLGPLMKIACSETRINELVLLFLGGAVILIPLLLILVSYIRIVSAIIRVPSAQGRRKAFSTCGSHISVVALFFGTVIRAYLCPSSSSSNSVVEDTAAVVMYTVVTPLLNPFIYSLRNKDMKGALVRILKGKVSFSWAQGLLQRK
Summary of the method: as §1

[3] = target: T3, UniProt Q7TRM0
T3 sequence (whole entry): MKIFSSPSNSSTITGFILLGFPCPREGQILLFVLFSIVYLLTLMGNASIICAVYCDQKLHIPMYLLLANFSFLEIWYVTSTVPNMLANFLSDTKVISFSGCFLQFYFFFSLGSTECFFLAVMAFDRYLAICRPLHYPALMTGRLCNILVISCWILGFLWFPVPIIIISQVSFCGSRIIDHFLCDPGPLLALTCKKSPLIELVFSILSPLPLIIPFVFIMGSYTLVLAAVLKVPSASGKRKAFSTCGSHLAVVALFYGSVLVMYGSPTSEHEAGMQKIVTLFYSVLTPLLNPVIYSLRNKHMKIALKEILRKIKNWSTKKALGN
Summary of the method: as §1

[4] = target: T4, UniProt Q7TRN9
T4 sequence (whole entry): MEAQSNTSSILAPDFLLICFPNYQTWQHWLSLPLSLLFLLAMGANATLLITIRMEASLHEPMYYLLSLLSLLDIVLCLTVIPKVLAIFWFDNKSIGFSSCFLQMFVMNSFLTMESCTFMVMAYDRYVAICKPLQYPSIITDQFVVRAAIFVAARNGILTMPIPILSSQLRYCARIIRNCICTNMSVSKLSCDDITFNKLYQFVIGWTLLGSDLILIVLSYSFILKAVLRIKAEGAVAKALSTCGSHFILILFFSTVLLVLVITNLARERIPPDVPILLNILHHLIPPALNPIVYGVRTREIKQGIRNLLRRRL
Summary of the method: as §1

[5] = target: T5, UniProt Q7TRR8
T5 sequence (whole entry): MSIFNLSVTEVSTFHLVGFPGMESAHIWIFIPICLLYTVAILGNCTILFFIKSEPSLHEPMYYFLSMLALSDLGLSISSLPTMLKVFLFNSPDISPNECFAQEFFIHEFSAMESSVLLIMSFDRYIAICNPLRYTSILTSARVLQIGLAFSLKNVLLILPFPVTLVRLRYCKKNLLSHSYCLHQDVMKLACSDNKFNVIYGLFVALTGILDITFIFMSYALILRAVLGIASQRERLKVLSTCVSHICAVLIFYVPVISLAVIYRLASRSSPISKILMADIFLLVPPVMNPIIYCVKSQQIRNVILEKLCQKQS
Summary of the method: as §1
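Further: active if original authors judged signal statistically different from baseline.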

C=CC(=C)CCC=C(C)CCC=C(C)C
odorant receptor agonist call [1]: inactive | odorant receptor agonist call [2]: inactive

O=C([O-])CCCCC(=O)[O-].[H+].[H+]
odorant receptor agonist call [3]: inactive | odorant receptor agonist call [4]: inactive | odorant receptor agonist call [5]: inactive

CCCCCCC(C)O (stereo not given)
odorant receptor agonist call [1]: inactive | odorant receptor agonist call [2]: inactive

CCSCC
odorant receptor agonist call [1]: inactive | odorant receptor agonist call [2]: inactive

O=C(O)CCCCCC(=O)O
odorant receptor agonist call [3]: inactive | odorant receptor agonist call [4]: inactive | odorant receptor agonist call [5]: inactive

CCc1ccc(O)cc1
odorant receptor agonist call [1]: inactive | odorant receptor agonist call [2]: inactive

Cc1occc1SSc1ccoc1C
odorant receptor agonist call [1]: inactive | odorant receptor agonist call [2]: inactive

CC=Cc1ccc(OC)cc1
odorant receptor agonist call [1]: inactive | odorant receptor agonist call [2]: inactive

CCCCCC=CCCC=O
odorant receptor agonist call [1]: inactive | odorant receptor agonist call [2]: inactive

CCCCCCC(=O)OCCCC
odorant receptor agonist call [1]: inactive | odorant receptor agonist call [2]: inactive

CCCC(C)C(=O)OCC (stereo not given)
odorant receptor agonist call [1]: inactive | odorant receptor agonist call [2]: inactive

CCc1occc(=O)c1O
odorant receptor agonist call [1]: inactive | odorant receptor agonist call [2]: inactive

Cc1ccc(C(C)C)c(O)c1
odorant receptor agonist call [1]: inactive | odorant receptor agonist call [2]: inactive

C=C(C)C1CCC(C)C(O)C1 (stereo not given)
odorant receptor agonist call [1]: inactive | odorant receptor agonist call [2]: inactive
